S100A4 MyoIIA: inhibitors of S100A4-myosin IIA peptide binding, primary screen, biochemical, fluorescence polarization, TAMRA-MyoIIA peptide; Protein S100-A4 (Homo sapiens), P26447; inhibition, % at 10.7 µM; 360,000 compounds, 0.14% hits;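 active = mean inhibition of at least 70% across replicates, with every replicate also reaching that level; inconclusive = mean inhibition reaches 70% but some replicates fall short; inactive = mean inhibition below 70%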
Target sequence (P26447 whole entry, looked up): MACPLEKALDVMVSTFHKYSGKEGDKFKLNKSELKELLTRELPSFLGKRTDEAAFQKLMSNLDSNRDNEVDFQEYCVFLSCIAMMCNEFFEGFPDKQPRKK
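Compound dosing: one dose per compound; test system: human S100A4 monomer with TAMRA-labelled myosin IIA peptide; probe or stimulus: TAMRA-labelled myosin IIA heavy-chain peptide probe, 5 nM; medium: HEPES buffer with Ca2+, pH 7.2; schedule: 5 min incubation before reading; benchmarks: neutral control DMSO, positive control TFP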
SR-BI HDL uptake: inhibitors of SR-BI mediated HDL lipid uptake, primary screen, ldlA[mSR-BI] cells, fluorescence, single point; ldlA[mSR-BI] CHO cells, DiI-HDL uptake fluorescence, 3 h; 320,000 compounds, 0.96% hits; inhibition, % at 12.5 µM; AID 488896, 2010; Scavenger receptor class B member 1 (Mus musculus), Q61009;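 active = mean replicate inhibition of at least 70% and a set share of replicates each scoring 70 or more; inconclusive = meets just one of the two criteria; inactive = fails both criteria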;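 also: 0% = median of neutral control wells and 100% = median of positive control wells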
Target sequence (Q61009 whole entry, looked up): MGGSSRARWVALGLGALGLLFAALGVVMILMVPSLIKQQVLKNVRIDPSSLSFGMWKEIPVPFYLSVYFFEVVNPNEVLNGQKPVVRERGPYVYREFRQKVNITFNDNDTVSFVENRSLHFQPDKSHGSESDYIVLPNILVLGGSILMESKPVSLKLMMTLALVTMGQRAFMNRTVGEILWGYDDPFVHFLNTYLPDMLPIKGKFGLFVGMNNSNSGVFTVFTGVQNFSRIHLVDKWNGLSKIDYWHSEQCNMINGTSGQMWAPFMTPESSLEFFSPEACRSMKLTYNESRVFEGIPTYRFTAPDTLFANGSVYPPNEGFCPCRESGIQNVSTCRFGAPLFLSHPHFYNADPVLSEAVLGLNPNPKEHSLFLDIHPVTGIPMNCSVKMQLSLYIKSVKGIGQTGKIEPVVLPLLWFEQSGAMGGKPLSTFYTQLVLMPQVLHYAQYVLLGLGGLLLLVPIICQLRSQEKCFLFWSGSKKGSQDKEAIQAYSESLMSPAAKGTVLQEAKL
RAD54 branch: inhibitors of human RAD54 branch migration, primary screen, biochemical, fluorescence, single point. DNA repair and recombination protein RAD54-like (Homo sapiens), Q92698. RAD54 Holliday junction branch migration, FAM/BHQ fluorescence. inhibition, % at 10.4 µM. 360,000 compounds, 0.14% hits. AID 602329, 2012;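 active = mean normalized replicate activity at least 40 and at least half of replicates scoring 40 or more; inconclusive = only one of the two criteria met; inactive = mean below 40 and under half of replicates reaching 40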;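 also: 0% = median of neutral control wells and 100% = median of positive control wells; inhibitors cause a drop in the FAM fluorescence signal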
PvdQ acylase: P. aeruginosa PvdQ acylase inhibitors, primary screen, biochemical, fluorescence, plate reader and imaging, single point | PvdQ acylase [Pseudomonas aeruginosa LESB58] | purified PvdQ acylase | inhibition, % at 10 µM | 340,000 compounds, 0.063% hits; in the data active = inhibition above about 30%, passing the limit was not always enough; inconclusive = no clear call, values can overlap the other calls;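 also: 0% = vehicle neutral wells and 100% = reference inhibitor wells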
SR-BI uptake up: activators of SR-BI mediated DiI-HDL uptake, primary screen, ldlA[mSR-BI] CHO cells, DiI fluorescence | 3 h; 100 = double the neutral-control signal | activation, % at 12.5 µM | 320,000 compounds, 0.096% hits | AID 504775, 2011;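 active = mean replicate activation of at least 60% and every replicate at or above 60%; inconclusive = mean or all-replicate condition met, but not both; inactive = mean below 60% and not all replicates reaching 60%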;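 also: 0% = median plate neutral-control signal and 100% = twice that signal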
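Assay system: CHO ldlA[mSR-BI] cells, LDL receptor-null, SR-BI overexpressing; medium: Ham's F12 with 0.5% BSA, HEPES 25 mM, pH 7.4; also added: DiI-HDL 10 µg/mL; timing: 3 h uptake period with compound, 37 °C; signal: DiI fluorescence, bottom read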
dFosB act-1: activators of delta FosB homodimer, primary screen, biochemical, fluorescence polarization, TAMRA-CDK5 oligo, single point. Protein FosB (Mus musculus), P13346. purified delta FosB; percent of positive-control signal above neutral wells. activation, % at 25 µM. 340,000 compounds, 0.99% hits;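 active = mean activation above about 17%, with every replicate also reaching it, limit read from the data, passing the limit was not always enough; inconclusive = only one of the two conditions met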
DiI quencher: quenches DiI-HDL fluorescence, an SR-BI assay artifact; shares compounds with SR-BI HDL uptake; cell-free DiI-HDL fluorescence quenching, 30 min; AC50, µM (series often up to 35 µM), for inactives: at the highest dose activity change, negative = quenching; 470 compounds, 20% hits; AID 540326;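 active = quenching, a falling signal, with AC50 below a set limit tied to the top valid dose, actives reach about 32 µM in these data; inconclusive = no clear call, values can overlap the other calls; inactive = rising signal, and the rest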
dFosB act-2: activators of mouse delta FosB DNA binding, confirmation, biochemical, fluorescence polarization, TAMRA-CDK5 oligo, cherry-picked samples | activation, % at 24.9 µM | AID 588690, 2011 | 2,400 tested, under 10 active | shares compounds with dFosB act-1 | purified delta FosB; normalised: neutral wells 0, positive control 100;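 active = highest replicate activation at or above 34% and every replicate reaching that threshold; inconclusive = meets only one of the two criteria; inactive = meets neither criterion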;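 also: higher polarization means more probe DNA bound by delta FosB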
Rad54 DNA ctr: DNA binding of candidate compounds, dose response, artefact control for RAD54 inhibitor project, biochemical, fluorescence polarization, cherry-pick; shares compounds with RAD54 branch; Acridine orange-DNA displacement, 20 min; AC50, µM (top dose mostly 35 µM), for inactives: top-dose activity change, negative = DNA binding; 460 compounds, 8% hits; AID 651673, 2012;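 active = signal drop giving an AC50 within twice the top valid tested concentration of each sample, actives reach about 35 µM in these data; inactive = activity opposite to expected, plus the rest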;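 also: polarization loss reports compound binding to salmon sperm DNA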
An asterisk follows results filed as active; ? = inconclusive; . = not tested or not shown. A selection: hits, their analogues and other compounds. The true share with any hit is near 1.6%.

SMILES	S100A4 MyoIIA	SR-BI HDL uptake	RAD54 branch	PvdQ acylase	SR-BI uptake up	dFosB act-1	others
CC(=O)c1ccc2c(c1)C1C(Cl)C(Sc3ccccc3[N+](=O)[O-])CC1C(c1ccccc1)N2 (stereo unspecified)	.	35	-8	11	-35	-13
O=C(Cc1ccccn1)N1CC2(C1)[C@H](c1ccccc1)[C@H](CO)N2Cc1ccccn1	2	.	.	.	.	.
O=C(NC1CN2CCC1CC2)c1cc(Cl)c([N+](=O)[O-])c2nc[nH]c12 (stereo unspecified)	.	1	56*	-7	-1	-1	Rad54 DNA ctr=-12%
COc1ccc(Cc2nccc3cc(OC)c(OC)cc23)cc1OC	1	-5	-9	10	8	-5
CCOC(=O)c1ccc(N=Cc2c(O)n(-c3ccc(OC)cc3)c(=S)[nH]c2=O)cc1	-60	-16	.	1	16	-25
COC(=O)[C@H]1[C@H](CO)[C@H]2Cn3c(ccc(-c4cccc(OC)c4)c3=O)[C@@H]1N2C(=O)c1cnccn1	7	.	5	.	.	.
CC(C)(C)c1ccc(O)c(N=Cc2c(O)ccc3ccccc23)c1	-5	113*	0	-9	-113	-13
Cc1cc(NC(=O)COC(=O)c2c(C)nn(Cc3ccccc3Cl)c2Cl)no1	.	-4	.	3	4	46*	dFosB act-2=-13
O=C(/C=C/c1c[nH]c2ccccc12)c1c(O)n(CCc2ccccc2)c(=O)[nH]c1=O	32	-13	-18	-23	13	22*	dFosB act-2=?
COc1ccc(NC(=O)C2C3CCC(O3)C2C(=O)O)c(OC)c1 (stereo unspecified)	-7	10	-4	-21	-10	4	DiI quencher=-8%
CN1/C(=C\C=Nc2ccccc2)C(C)(C)c2ccccc21	-48	-2	12	-6	2	26*	dFosB act-2=6
Cc1ccc(-c2nc(N(C)C3CCN(C)CC3)c3ccccc3n2)cc1	.	21	96*	2	-21	-16	Rad54 DNA ctr=-22%
CC(Cc1ccccc1)NCC(=O)Nc1cc(N(C)C)nc2ccccc12 (stereo unspecified)	-10	23	?	-5	-6	1	Rad54 DNA ctr=-2%
Nc1ccnn1C1CCNCC1	.	-4	93*	-14	4	8	Rad54 DNA ctr=3%
COc1ccc2c(c1OC)CN1CCc3cc4c(cc3[C@H]1C2)OCO4	.	4	36	-13	-4	1
C/C=C/c1ccc(C2[C@@H]3CN(C(=O)C4CCOCC4)C[C@H]2N3)cc1 (stereo partly specified)	4	.	.	.	.	.
CCN(CC)C(=O)c1ccc(NC(=O)c2cccc(C(F)(F)F)c2)cc1	7	32	2	-7	-32	-2
Nc1ccc(C2(c3ccc(N)cc3)CN3CCC2CC3)cc1	.	6	96*	-3	.	-1	Rad54 DNA ctr=0%
COc1cccc(-c2ccc([C@H]3[C@@H](CO)N4CCCCN(C(=O)Cc5ccncc5)C[C@H]34)cc2)c1	-12	.	-10	.	.	.
C[C@H](CO)N1C[C@H](C)[C@H](CN(C)C(=O)Oc2ccccc2)OCc2ccccc2-c2c(n(C)c3ccccc23)C1=O	11	.	.	.	.	.
NC(N)=Nc1ccc2[nH]c3c(c2c1)C[C@@]1(O)[C@H]2Cc4ccc(O)c5c4[C@@]1(CCN2CC1CC1)C3O5 (stereo partly specified)	-1	-16	35	-11	16	45*	dFosB act-2=5
COC(=O)[C@H]1[C@H](CO)[C@H]2Cn3c(ccc(-c4ccccc4)c3=O)[C@@H]1N2CCc1ccccc1	3	.	-5	.	.	.
CCN(CCCl)c1cc(CN(C)C)cc(NC(=O)c2ccc(C(=O)Nc3cc(CN(C)C)cc(N(CC)CCCl)c3)cc2)c1	-3	-27	.	-6	27	38*
CC1Oc2cc3c(-c4c(O)cc(O)c5c(O)c6c(cc45)OC(C)C(C)C6=O)c(O)cc(O)c3c(O)c2C(=O)C1C (stereo unspecified)	.	80*	9	13	-80	-16
COC(=O)[C@@H]1[C@@H](CO)[C@@H]2Cn3c(ccc(-c4ccccc4F)c3=O)[C@H]1N2	-33	.	0	.	.	.
SMILES	S100A4 MyoIIA	SR-BI HDL uptake	RAD54 branch	PvdQ acylase	SR-BI uptake up	dFosB act-1	others
CN1/C(=C\C=C2C(=O)NC(=O)NC2=O)C(C)(C)c2ccccc21	45	-15	.	3	15	-2
COc1cc2c(cc1OC)-c1c(OC)c(OC)cc3c1[C@H](C2)N(C)CC3	5	22	91*	-7	-22	-17
O=C(O)[C@H]1[C@H](CO)[C@H]2Cn3c(ccc(-c4ccncc4)c3=O)[C@@H]1N2C(=O)C1CCC1	13	.	1	.	.	.
CCOC(=O)c1c(/N=C/c2c(O)n(-c3ccc(F)cc3)c(=S)[nH]c2=O)sc2c1CCCC2	.	0	.	7	0	-5
CCNCCNc1ccc([N+](=O)[O-])c2cccnc12	6	5	56*	4	-5	11	Rad54 DNA ctr=-21%
C[N+]1=C(/C=C/Nc2ccccc2)C(C)(C)c2ccccc21	.	-15	.	6	15	23*	dFosB act-2=?
COC(=O)c1cn(C(=O)c2cccc3ccccc23)c2ccccc12	2	73*	.	-7	-73	-2	DiI quencher=-2%
COC(=O)[C@@H]1[C@@H](CO)[C@@H]2Cn3c(ccc(-c4cccc(OC)c4)c3=O)[C@H]1N2CC1CC1	9	.	-3	.	.	.
COc1ccc(-c2ccc([C@@H]3[C@H](CO)N4CCCCN(C(=O)Cc5ccccc5)C[C@@H]34)cc2)cc1	1	.	-8	.	.	.
COC(=O)[C@@H]1[C@@H](CO)[C@@H]2Cn3c(ccc(-c4ccccc4F)c3=O)[C@H]1N2C(=O)C1CCC1	13	.	0	.	.	.
CCCCCn1c(=O)c(C(=O)Nc2ccccc2S(N)(=O)=O)c(O)c2ccccc21	4	67	.	4	-67	63*	dFosB act-2=?

High-throughput results: PubChem, Broad Institute
